For assay [1], the system named is LNCaP. The experiment in a line: Antioxidant activity against formation of ROS was determined in t-BuOOH treated LNCaP cells after 24 hr of incubation with compounds (1-100 uM); Not active at 100 uM. In kind it is functional, cell-based, Homo sapiens.
Assay [2] concerns the target T1, Alpha-1D adrenergic receptor (Homo sapiens, UniProt P25100).
T1 sequence (P25100 whole entry): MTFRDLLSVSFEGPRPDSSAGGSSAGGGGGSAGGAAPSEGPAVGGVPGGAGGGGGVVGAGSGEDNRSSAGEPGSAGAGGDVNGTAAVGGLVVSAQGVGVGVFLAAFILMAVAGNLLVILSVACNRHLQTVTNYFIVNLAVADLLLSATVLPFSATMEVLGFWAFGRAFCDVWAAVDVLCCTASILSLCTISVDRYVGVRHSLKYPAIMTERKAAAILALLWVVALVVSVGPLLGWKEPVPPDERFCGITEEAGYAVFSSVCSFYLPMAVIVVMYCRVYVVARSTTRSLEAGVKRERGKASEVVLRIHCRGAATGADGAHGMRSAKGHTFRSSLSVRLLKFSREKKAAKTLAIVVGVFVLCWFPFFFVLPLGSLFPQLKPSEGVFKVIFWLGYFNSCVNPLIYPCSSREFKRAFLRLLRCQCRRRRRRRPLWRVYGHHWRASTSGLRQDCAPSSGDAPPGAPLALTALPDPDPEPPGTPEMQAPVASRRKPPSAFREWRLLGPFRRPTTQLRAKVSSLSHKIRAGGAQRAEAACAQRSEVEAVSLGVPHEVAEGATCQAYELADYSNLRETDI
The experiment in a line: Equilibrium dissociation constant was evaluated by radio-receptor binding assays using [3H]prazosin to label cloned human alpha 1d expressed in CHO cells. In kind it is cell-based.

Assay [3] relates to LNCaP. Nature of the assay: Antiproliferative activity was determined by colorimetric MTS assay in LNCaP cells after 72 hr of incubation with compounds (1-100 uM). Format: functional, cell-based. The conditions noted are these: Homo sapiens. In a few lines:
(§1)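 LNCaP cells exposed 72 h to compounds (1–100 μM). Proliferation read by colorimetric MTS assay. IC50 is the concentration giving 50% inhibition of cell proliferation. Mean ± SD of three independent experiments.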
In general terms: Tetrazolium assays rely on reduction of a dye to a coloured formazan, in cell work by metabolically active cells.

The target in assay [4] is T2, Alpha-1A adrenergic receptor (Rattus norvegicus, UniProt P43140).
T2 sequence (P43140 whole entry): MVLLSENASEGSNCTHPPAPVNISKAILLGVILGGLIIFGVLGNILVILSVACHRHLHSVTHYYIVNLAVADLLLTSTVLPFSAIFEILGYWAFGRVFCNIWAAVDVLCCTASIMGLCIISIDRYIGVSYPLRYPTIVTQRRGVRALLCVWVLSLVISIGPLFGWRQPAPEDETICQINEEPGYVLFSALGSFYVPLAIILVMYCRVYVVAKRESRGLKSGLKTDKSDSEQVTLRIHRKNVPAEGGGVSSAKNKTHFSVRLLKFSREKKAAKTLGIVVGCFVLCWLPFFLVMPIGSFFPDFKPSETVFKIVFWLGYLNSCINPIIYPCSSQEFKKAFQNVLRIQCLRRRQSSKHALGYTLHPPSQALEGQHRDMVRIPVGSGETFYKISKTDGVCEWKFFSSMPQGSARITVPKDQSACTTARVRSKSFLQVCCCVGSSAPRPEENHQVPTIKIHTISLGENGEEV
Nature of the assay: Blocking activity was assessed by antagonism of (-)-noradrenaline induced contraction of rat prostatic vas deferens (alpha1A adrenoceptor). The conditions noted are these: read-out: pA2 (converted). Format: functional, tissue-based.

Assay [5] has as its target T3, Alpha-1A adrenergic receptor (Homo sapiens, UniProt P35348).
T3 sequence (P35348 whole entry): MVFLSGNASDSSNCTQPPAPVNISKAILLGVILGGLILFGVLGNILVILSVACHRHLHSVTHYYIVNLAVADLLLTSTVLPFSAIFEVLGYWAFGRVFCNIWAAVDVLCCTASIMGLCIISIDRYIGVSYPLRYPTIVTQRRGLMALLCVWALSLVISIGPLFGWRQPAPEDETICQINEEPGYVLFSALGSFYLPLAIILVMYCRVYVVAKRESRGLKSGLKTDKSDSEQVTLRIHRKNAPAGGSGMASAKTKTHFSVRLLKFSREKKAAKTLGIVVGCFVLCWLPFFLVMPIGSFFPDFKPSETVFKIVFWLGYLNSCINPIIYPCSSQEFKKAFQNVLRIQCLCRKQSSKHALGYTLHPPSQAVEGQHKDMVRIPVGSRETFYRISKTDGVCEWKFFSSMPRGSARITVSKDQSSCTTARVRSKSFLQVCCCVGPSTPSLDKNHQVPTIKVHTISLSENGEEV
Nature of the assay: Equilibrium dissociation constant was evaluated by radio-receptor binding assays using [3H]prazosin to label cloned human alpha 1a expressed in CHO cells. In kind it is cell-based.

The target in assay [6] is T4, Alpha-1B adrenergic receptor (Rattus norvegicus, UniProt P15823).
T4 sequence (P15823 whole entry): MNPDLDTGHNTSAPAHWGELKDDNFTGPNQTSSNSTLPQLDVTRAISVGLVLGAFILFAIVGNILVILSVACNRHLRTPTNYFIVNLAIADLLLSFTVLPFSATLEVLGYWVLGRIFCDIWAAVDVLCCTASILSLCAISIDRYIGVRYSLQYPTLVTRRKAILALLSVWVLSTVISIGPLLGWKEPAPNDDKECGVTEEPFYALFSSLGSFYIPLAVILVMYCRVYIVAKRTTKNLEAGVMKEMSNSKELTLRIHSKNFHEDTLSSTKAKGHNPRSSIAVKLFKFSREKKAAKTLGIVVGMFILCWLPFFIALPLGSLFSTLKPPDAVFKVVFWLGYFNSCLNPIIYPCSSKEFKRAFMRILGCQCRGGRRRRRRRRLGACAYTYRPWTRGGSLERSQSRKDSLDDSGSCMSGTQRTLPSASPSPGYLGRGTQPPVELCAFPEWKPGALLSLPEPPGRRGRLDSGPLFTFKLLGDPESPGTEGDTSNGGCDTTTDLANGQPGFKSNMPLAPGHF
The experiment in a line: Blocking activity was assessed by antagonism of (-)-phenylephrine induced contraction of rat spleen (alpha1B adrenoceptor). As to conditions: read-out: pA2 (converted); call rule not given here. Format: functional, tissue-based.

Assay [7] deals with T5, Alpha-1D adrenergic receptor (Rattus norvegicus, UniProt P23944).
T5 sequence (P23944 whole entry): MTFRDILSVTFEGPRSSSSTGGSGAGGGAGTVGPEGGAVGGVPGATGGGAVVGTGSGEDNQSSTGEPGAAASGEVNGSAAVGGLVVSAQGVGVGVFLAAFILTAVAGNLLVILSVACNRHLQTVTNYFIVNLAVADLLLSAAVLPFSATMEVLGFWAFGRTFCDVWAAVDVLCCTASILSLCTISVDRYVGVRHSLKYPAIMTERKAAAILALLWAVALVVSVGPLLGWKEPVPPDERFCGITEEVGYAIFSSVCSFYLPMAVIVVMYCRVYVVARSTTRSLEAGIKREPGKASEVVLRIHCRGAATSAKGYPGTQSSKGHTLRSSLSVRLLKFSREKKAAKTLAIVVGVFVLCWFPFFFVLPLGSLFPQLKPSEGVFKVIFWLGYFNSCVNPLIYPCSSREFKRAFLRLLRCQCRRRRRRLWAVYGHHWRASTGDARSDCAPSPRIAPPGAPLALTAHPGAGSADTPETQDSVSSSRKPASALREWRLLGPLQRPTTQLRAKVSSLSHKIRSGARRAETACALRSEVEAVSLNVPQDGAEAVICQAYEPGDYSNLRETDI
Nature of the assay: Blocking activity was assessed by antagonism of (-)-noradrenaline induced contraction of rat thoracic aorta (Alpha-1D adrenoceptor). In kind it is functional, tissue-based. As to conditions: read-out: pA2 (converted).

Assay [8] has as its target T6, Alpha-1B adrenergic receptor (Homo sapiens, UniProt P35368).
T6 sequence (P35368 whole entry): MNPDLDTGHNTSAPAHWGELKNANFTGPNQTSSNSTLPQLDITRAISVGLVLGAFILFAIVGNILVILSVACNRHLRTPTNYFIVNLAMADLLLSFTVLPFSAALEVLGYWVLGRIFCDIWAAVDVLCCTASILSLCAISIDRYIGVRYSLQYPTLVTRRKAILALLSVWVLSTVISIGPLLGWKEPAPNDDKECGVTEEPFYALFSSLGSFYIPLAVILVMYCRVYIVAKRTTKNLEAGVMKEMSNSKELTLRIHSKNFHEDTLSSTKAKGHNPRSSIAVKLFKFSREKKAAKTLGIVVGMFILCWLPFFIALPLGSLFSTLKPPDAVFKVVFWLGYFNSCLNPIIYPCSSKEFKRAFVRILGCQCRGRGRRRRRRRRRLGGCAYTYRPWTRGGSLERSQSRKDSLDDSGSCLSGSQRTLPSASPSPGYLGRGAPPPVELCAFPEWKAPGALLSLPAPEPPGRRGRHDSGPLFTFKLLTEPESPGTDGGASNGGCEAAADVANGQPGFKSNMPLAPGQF
The experiment in a line: Equilibrium dissociation constant was evaluated by radio-receptor binding assays using [3H]prazosin to label cloned human alpha 1b expressed in CHO cells. Format: cell-based.

Assay [9] has as its system LNCaP. The experiment in a line: Antioxidant activity against formation of ROS was determined in t-BuOOH treated LNCaP cells after 24 hr of incubation with compounds (1-100 uM). In kind it is functional, cell-based. The conditions noted are these: Homo sapiens.
Assay [10] relates to LNCaP. The experiment in a line: Antiproliferative activity was determined by colorimetric MTS assay in LNCaP cells after 72 hr of incubation with compounds (1-100 uM); Not active at 100 uM. Format: functional, cell-based, Homo sapiens. The method in brief: as §1
In assay [11] the test system is LNCaP. The experiment in a line: Antiproliferative activity in MTS assay in LNCaP cells after 72 hr at 1-100 uM; Inactive at 100 uM. Format: functional, cell-based, Homo sapiens. The method in brief: as §1
Assay [12] has as its system LNCaP. The experiment in a line: Antioxidant activity against t-BuOOH induced ROS formation in LNCaP cells after 24 hr at 1-100 uM; Inactive at 100 uM. Format: functional, cell-based, Homo sapiens.

As a reminder, the IC50 is the concentration that inhibits the measured activity by half. One may read the Ki as the equilibrium dissociation constant of an inhibitor or competing ligand from its target. High values mean a looser hold on the target, low ones a stronger hold on the target. On to `COc1cc2nc(N3CCN(C(=O)C4CCSS4)CC3)nc(N)c2cc1OC` (stereo not drawn), for which the results for the IC50 result in the assay on LNCaP [1] and in the assay on LNCaP [3] were “Not Active” and 49600 nM, respectively. For the same molecule, the inhibition constant Ki in assay [2] was 0.49 nM; in assay [5], 0.813 nM; in assay [8] it was 0.537 nM. The Kb in [4] was 18.6 nM; in assay [6], 1.74 nM; in assay [7] it was 0.871 nM.

On to `COc1cc2nc(N3CCN(C(=O)CC4CCSS4)CC3)nc(N)c2cc1OC` (stereo not drawn), for which the IC50 result in the assay on LNCaP [1] is “Not Active”; with LNCaP [3] it was 52600 nM. Moreover, the Ki in assay [2] is 0.389 nM; in assay [5], 0.288 nM; in [8] it was 0.309 nM. Besides, the figures for the Kb in assay [4], in [6] and in assay [7] were 1 nM, 1.02 nM and 0.912 nM, respectively.

For the molecule `COc1cc2nc(N3CCN(C(=O)CCCCC4CCSS4)CC3)nc(N)c2cc1OC` (stereo not drawn), the Ki in assay [2] was 0.891 nM; in [5], 1.41 nM; in assay [8], 1.26 nM. In addition, the IC50 in the assay on LNCaP [9] was 83500 nM; in the assay on LNCaP [10], “Not Active”. Further, the Kb is 64.6 nM in [4], 40.7 nM in [6] and 12 nM in [7].

Turning to `COc1cc2nc(N3CCN(C4=CC(=O)c5ccccc5C4=O)CC3)nc(N)c2cc1OC`, the Ki in assay [2] is 0.933 nM; in [5] it was 1.26 nM; in assay [8], 0.676 nM. For the same molecule, the results for the IC50 in the assay with LNCaP [3] and in the assay with LNCaP [9] were 8820 nM and 2630 nM, respectively. The results for the Kb in [4], in assay [6] and in assay [7] were 22.9 nM, 3.09 nM and 0.891 nM, respectively.

In the case of `COC1=CC(=O)c2ccccc2C1=O` [2-Methoxy-1,4-naphthoquinone], the IC50 entry with LNCaP [11] and in the assay on LNCaP [12] was “Not Active” in each case.

In the case of `COc1cc2nc(N3CCNCC3)nc(N)c2cc1OC` [AMINODIMETHOXYQUINAZOLINYLPIPERAZINE], the IC50 result with LNCaP [1] and in the assay with LNCaP [10] was “Not Active” each time.

With `O=C(O)CCCCC1CCSS1` (stereo not drawn) [LIPOIC ACID, ALPHA], the results for the half-maximal inhibitory concentration (IC50) in the assay with LNCaP [9] and with LNCaP [10] were 54900 nM and “Not Active”, respectively. In addition, the Kb in [4], in assay [6] and in assay [7] was > 10000 nM in each case.

Regarding `COc1cc2nc(N3CCN(C(=O)c4ccco4)CC3)nc(N)c2cc1OC` [PRAZOSIN], the IC50 entry in the assay on LNCaP [1] is “Not Active”; with LNCaP [3] it was 67500 nM.
